Assay results pooled from the literature.
Protocols differ between the studies behind these lines.
Target: Cannabinoid receptor 2 (CNR2, Homo sapiens, UniProt P34972)

Compound | assay | conditions | endpoint | result
Cc1nc([C@@](C)(CC2CC2)NC(=O)c2cc(OCC(F)(F)F)c(C3CC3)cn2)no1 | cAMP, agonist |  | EC50 | 8 nM
COc1ccc(-c2cnc3c(c2)cc(C(=O)NC2CCC(C)CC2)c(=O)n3CCN2CCOCC2)cc1 (stereo not drawn) | ligand displacement, radioligand |  | IC50 | 5.56 nM
C[C@H]1CC[C@H]2[C@H](C1)c1c(O)cc(-c3csc4ccccc34)cc1OC2(C)C | GTPγS binding, agonist, radiometric | cell membranes | EC50 | 16000 nM
CC1(C)C(C(=O)c2cn(CCCCCF)c3ccccc23)C1(C)C | GTPγS binding, agonist, radiometric | cell membranes | EC50 | 145 nM
CCOC(=O)C(CC)(CCCSCCOCCOCCOCCNC(=O)OC(C)(C)C)NC(=O)c1ccc(C2CC2)c(Cc2ccc(F)cc2)n1 (stereo not drawn) | cAMP, agonist |  | EC50 | 10 nM
CCCCCn1cc(C(=O)C2C(C)(C)C2(C)C)c2ccccc21 | GTPγS binding, agonist, radiometric | cell membranes | EC50 | 334 nM
NC(=O)[C@@H]1CC(F)(F)CN1C(=O)c1ccc(N2CC(F)(F)C2)c(OCC2CC2)n1 | cAMP, agonist |  | EC50 | 3 nM
CCOC(=O)[C@](CC)(CCC[S+]([O-])CCOCCOCCNC(=O)OC(C)(C)C)NC(=O)c1ccc(C2CC2)c(Cc2ccc(F)cc2)n1 (stereo partly drawn) | cAMP, agonist |  | EC50 | 7.9 nM
CC1CCC(NC(=O)c2cc3cc(Br)cnc3n(CCN3CCOCC3)c2=O)CC1 (stereo not drawn) | ligand displacement, radioligand |  | IC50 | 4.95 nM
